This note sets out measurements from ChEMBL document CHEMBL1921780, “Novel 3-nitro-1H-1,2,4-triazole-based aliphatic and aromatic amines as anti-chagasic agents” (J Med Chem, 2011).

SMILES strings stand for the structures.

The subject of data set [1] is Trypanosoma brucei brucei. The experiment in a line: Antitrypanosomal activity against blood-stream Trypanosoma brucei brucei after 3 days by alamar blue assay. Format: functional, organism-based. To be noted: 72 h. The procedure, abridged: (§1)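 Bloodstream-form parasites seeded at 1 × 10^3 per ml in growth medium with a range of nitrotriazole or nifurtimox concentrations, no tetracycline. Incubated 3 days at 37 °C, then Alamar blue added for a further 16 h. IC50 taken from culture cell density.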
On the technique in general: Resazurin is reduced to fluorescent resorufin, in cell work by metabolically active cells.

Data set [2] relates to L6. The experiment in a line: Cytotoxicity against rat L6 cells after 72 hrs by alamar blue assay. Format: cell-based. As to conditions: L6, 72 h; call rule not given here. The procedure, abridged: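 Run in 96-well plates with a compound dose series. T. cruzi was tested as amastigotes inside infected L6 rat skeletal myoblasts. Uninfected L6 cells were used for cytotoxicity. IC50 was obtained by linear regression from sigmoidal dose–inhibition curves.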

A short description of data set [3]: Selectivity index, ratio of IC50 for rat L6 cells to IC50 for Leishmania donovani MHOM-ET-67/L82. In kind it is toxicity, cell-based. As to conditions: L6 cells versus Leishmania donovani MHOM-ET-67/L82, read-out: Ratio IC50. The gist of the method:
(§2)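 Selectivity index is the L6 myoblast IC50 divided by the IC50 for each parasite. L. donovani was tested as axenic amastigotes. Both IC50s came from 96-well dose-response screens fitted by linear regression of sigmoidal curves.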

The nature of data set [4]: Dissociation constant, pKa of the compound. In kind it is physicochemical.
A short description of data set [5]: Selectivity index, ratio of IC50 for rat L6 cells to IC50 for Trypanosoma brucei rhodesiense STIB 900. In kind it is toxicity, cell-based. To be noted: L6 cells versus Trypanosoma brucei rhodesiense STIB 900, read-out: Ratio IC50. The gist of the method:
as §2

Data set [6] deals with Leishmania donovani. The experiment in a line: Antileishmanial activity against Leishmania donovani MHOM-ET-67/L82 axenic amastigotes after 72 hrs by alamar blue assay. To be noted: MHOM-ET-67/L82, 72 h.
Data set [7] can be described thus: Selectivity index, ratio of IC50 for rat L6 cells to IC50 for Trypanosoma cruzi Tulahuen C4. To be noted: L6 cells versus Trypanosoma cruzi Tulahuen C4, read-out: Ratio IC50. In kind it is toxicity, cell-based. The procedure, abridged: as §2
The test system of data set [8] is Trypanosoma cruzi. In words: Ratio of benznidazole IC50 to compound IC50 for Trypanosoma cruzi Tulahuen C4 infected in rat L6 cells after 72 hrs by alamar blue assay. Format: functional.
The subject of data set [9] is Trypanosoma brucei rhodesiense. In words: Antitrypanosomal activity against blood stream form of Trypanosoma brucei rhodesiense STIB 900 […] after 72 hrs by alamar blue assay. As to conditions: STIB 900, 72 h. In kind it is functional, organism-based.
In data set [10] the test system is Trypanosoma cruzi. In words: Antitrypanosomal activity against amastigotes of Trypanosoma cruzi Tulahuen C4 infected in rat L6 cells after 72 hrs by alamar blue assay. To be noted: Tulahuen C4, L6, 72 h.
The subject of data set [11] is Trypanosoma brucei brucei. In words: Ratio of IC50 for blood-stream Trypanosoma brucei brucei expressing type 1 nitroreductase in the absence of tetracycline to IC50 for tetracycline-induced blood-stream Trypanosoma brucei brucei overexpressing type 1 nitroreductase. Format: functional. The procedure, abridged: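 Each culture seeded at 1 × 10^3 per ml, given compound for 3 days at 37 °C, then Alamar blue added for 16 h. IC50 taken from cell density, and the ratio is uninduced over induced.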

Data set [12] has as its system Trypanosoma brucei brucei. In words: Antitrypanosomal activity against blood-stream Trypanosoma brucei brucei expressing type 1 nitroreductase after 3 days by alamar blue assay in absence of tetracycline. In kind it is functional, organism-based. To be noted: 72 h. The gist of the method: as §1
Data set [13] concerns Salmonella typhimurium. The experiment in a line: Induction of mutagenesis in Salmonella Typhimurium by Ames test. As to conditions: salmonella enterica subsp. enterica serovar typhimurium. Format: toxicity, organism-based. (The Ames test uses bacterial strains that need an amino acid and regain growth without it when mutated back.)
The test system of data set [14] is Trypanosoma brucei brucei. In words: Antitrypanosomal activity against tetracycline-induced blood-stream Trypanosoma brucei brucei overexpressing type 1 nitroreductase after 3 days by alamar blue assay. As to conditions: 72 h. In kind it is functional, organism-based. The gist of the method:
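Bloodstream-form parasites carrying inducible TbNTR, with expression induced by tetracycline (1 μg/mL). Seeded at 1 × 10^3 per ml with a range of nitrotriazole or nifurtimox concentrations. Incubated 3 days at 37 °C, then Alamar blue added for 16 h. IC50 taken from cell density.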

Take `Cl.Cl.O=[N+]([O-])c1ncn(CCCN2CCN(Cc3ccc(C(F)(F)F)cc3)CC2)n1`: the IC50 (usually the concentration needed to halve the response being measured) is over 10000 nM in [1]; over 191000 nM in data set [2]; 58200 nM in [6]; 1380 nM in data set [9]; 340 nM in [10]. Moreover, the results for the selectivity ratio in data set [3], in [5] and in data set [7] were over 3, over 140 and over 562, respectively. Further, in [4], the pKa (in general, the pH at which an ionisable group is half protonated) amounted to 8.33. Besides, in [8], the “Ratio IC50” value was determined as 4.
For the molecule `Cl.O=[N+]([O-])c1ncn(CCCNc2c3ccccc3nc3ccccc23)n1`, the IC50 in data set [2] is 20500 nM; in [6], 35400 nM; in [9] it was 611 nM; in [10], 140 nM. The selectivity ratio stood at 1 in [3], 34 in [5] and 147 in [7]. In data set [4], the pKa worked out at 9.2. In addition, the “Ratio IC50” value in [8] was found to be 9.6.
Turning to `Cl.O=[N+]([O-])c1ncn(CCCCNc2ccnc3cc(C(F)(F)F)ccc23)n1`, the IC50 in [2] was found to be 114000 nM; in data set [6], 137000 nM; in [9], 117 nM; in data set [10], 305 nM. The selectivity ratio in data set [3] is 1; in data set [5], 973; in [7] it was 373. In data set [4], this molecule had a pKa of 7.53. Further, the “Ratio IC50” value in data set [8] is on record as 4.4.
`Cl.O=[N+]([O-])c1ncn(CCCNCc2ccc(C(F)(F)F)cc2)n1`: the IC50 stood at 122000 nM in [2], 159000 nM in data set [6], 3610 nM in data set [9] and 320 nM in data set [10]. Also, the selectivity ratio in [3] came out at 1; in [5], 34; in data set [7] it was 383. For the same molecule, the pKa in data set [4] amounted to 9.65. Also, the “Ratio IC50” value in [8] was 4.2.
In the case of `Cl.O=[N+]([O-])c1ncn(CCCN(Cc2ccc3ccc(Cl)cc3n2)Cc2ccc3ccc(Cl)cc3n2)n1`, the IC50 worked out at 71600 nM in data set [2], 9580 nM in data set [6], 917 nM in [9] and 358 nM in data set [10]. For the same molecule, the results for the selectivity ratio in [3], in data set [5] and in [7] were 7, 78 and 200, respectively. The molecule further displayed a pKa in data set [4] of 6.87. Moreover, the “Ratio IC50” value in data set [8] was 3.8.
Take `Cl.O=[N+]([O-])c1ncn(CCCNc2nc(-c3ccccc3)nc3ccccc23)n1`: the IC50 amounted to 2630 nM in [1]; 97000 nM in data set [2]; 4480 nM in data set [12]; 9480 nM in data set [6]; 70 nM in data set [14]; 1420 nM in data set [9]. Moreover, the IC50 in data set [10] is 1480 nM. Moreover, the figures for the “Ratio IC50” value in data set [11] and in data set [8] were 64 and 0.9, respectively. Moreover, the selectivity ratio in data set [3] came out at 10; in data set [5] it was 68; in data set [7], 66. The same molecule gave a pKa in [4] of 5.06. In addition, the Activity result in data set [13] was “Non-toxic”.
In the case of `Cl.O=[N+]([O-])c1ncn(CCCCNc2ccnc3cc(Cl)ccc23)n1`, the IC50 in data set [1] is 170 nM; in data set [2], 137000 nM; in data set [12], 440 nM; in [6] it was 64500 nM; in data set [14] it was 100 nM; in data set [9], 193 nM. In [10], this molecule yielded an IC50 of 140 nM. Moreover, the figures for the “Ratio IC50” value in data set [11] and in data set [8] were 4 and 9.6, respectively. Moreover, the selectivity ratio in data set [3] amounted to 2; in data set [5], 708; in [7] it was 976. Further, the pKa in data set [4] stood at 7.31.
For the molecule `Cl.O=[N+]([O-])c1ncn(CCCCNc2nc(-c3ccccc3)nc3ccccc23)n1`, the half-maximal inhibitory concentration (IC50) is 77000 nM in [2], 8690 nM in data set [6], 562 nM in [9] and 1740 nM in [10]. Also, the selectivity ratio came out at 9 in [3], 137 in [5] and 44 in [7]. The pKa in [4] was 5.06. The “Ratio IC50” value in data set [8] is 0.8.
In the case of `Cl.Cl.O=[N+]([O-])c1ncn(CCCN2CCN(c3ccc(C(F)(F)F)cc3)CC2)n1`, the IC50 in data set [1] is 2300 nM; in data set [2] it was 52800 nM; in data set [12] it was 2630 nM; in [6], 25900 nM; in data set [14] it was 210 nM; in data set [9] it was 5330 nM. The same molecule registered an IC50 in data set [10] of 40 nM. Besides, the “Ratio IC50” value in data set [11] is recorded as 13; in data set [8], 33.8. The selectivity ratio in data set [3] was found to be 2; in data set [5], 10; in data set [7], 1320. Moreover, in data set [4], the pKa stood at 7.85.
`Cl.Cl.O=[N+]([O-])c1ncn(CCCCN2CCN(Cc3ccc(C(F)(F)F)cc3)CC2)n1`: the IC50 was over 10000 nM in data set [1]; 118000 nM in data set [2]; 44400 nM in data set [6]; 1200 nM in data set [9]; 412 nM in [10]. Also, the selectivity ratio in data set [3] was 3; in [5], 99; in data set [7], 287. In data set [4], the pKa amounted to 8.52. The “Ratio IC50” value in data set [8] is reported as 3.3.
On to `Cl.O=[N+]([O-])c1nccn1CCCNc1nc(-c2ccccc2)nc2ccccc12`, for which the IC50 in data set [1] worked out at 7470 nM; in data set [2], 87800 nM; in [12], 7580 nM; in [6] it was 10100 nM; in data set [14] it was 950 nM; in data set [9], 3920 nM. The molecule also gave an IC50 in data set [10] of 1970 nM. The “Ratio IC50” value in data set [11] is 8; in data set [8] it was 0.7. In addition, the figures for the selectivity ratio in data set [3], in data set [5] and in data set [7] were 9, 22 and 45, respectively. Further, the pKa in [4] is 5.06.
As to `CC1CS(=O)(=O)CCN1/N=C/c1ccc([N+](=O)[O-])o1` (stereo not drawn) [NIFURTIMOX], the “Ratio IC50” value in data set [11] is 13. In addition, the IC50 in [12] came out at 1710 nM; in data set [14] it was 130 nM.
In the case of `Cl.O=[N+]([O-])c1ncn(CCCNc2ccnc3cccnc23)n1`, the IC50 in data set [1] is over 10000 nM; in data set [2], 133000 nM; in [6] it was 182000 nM; in data set [9] it was 2220 nM; in data set [10] it was 1030 nM. The selectivity ratio in [3] was 1; in [5], 60; in data set [7], 129. Besides, in [4], the pKa is 6.81. Further, the “Ratio IC50” value in data set [8] is 1.3.
`Cl.O=[N+]([O-])c1ncn(CCCNc2ccnc3cc(Cl)ccc23)n1`: the IC50 in data set [2] stood at 143000 nM; in [6], 45800 nM; in data set [9] it was 309 nM; in data set [10], 607 nM. Also, the selectivity ratio in [3] came out at 3; in data set [5], 463; in [7], 236. The pKa in data set [4] is 7.31. The Activity entry in data set [13] was “Non-toxic”. Moreover, the “Ratio IC50” value in data set [8] worked out at 2.2.
Take `Cl.O=[N+]([O-])c1ncn(CCCN(Cc2ccc3cc(Br)ccc3n2)Cc2ccc3cc(Br)ccc3n2)n1`: the IC50 was found to be 46000 nM in [2], 9330 nM in data set [6], 463 nM in [9] and 320 nM in data set [10]. In addition, the selectivity ratio in data set [3] is 5; in [5], 99; in data set [7] it was 144. This molecule came in with a pKa in data set [4] of 6.87. In [8], the “Ratio IC50” value came to 4.2.
For the molecule `Cl.O=[N+]([O-])c1ncn(CCCN(Cc2ccc(C(F)(F)F)cc2)Cc2ccc(C(F)(F)F)cc2)n1`, the IC50 came to 210 nM in data set [1]; 91900 nM in [2]; 200 nM in [12]; 348 nM in data set [6]; 100 nM in data set [14]; 271 nM in data set [9]. In data set [10], this molecule registered an IC50 of 145 nM. Also, the “Ratio IC50” value in data set [11] is 2; in [8], 9.3. Further, the selectivity ratio was determined as 264 in [3], 339 in data set [5] and 634 in [7]. In [4], this molecule gave a pKa of 8.79.
